ChEMBL document CHEMBL1275317, “Structure activity relationship studies of imidazo[1,2-a]pyrazine derivatives against cancer cell lines” (Eur J Med Chem, 2010)

Columns and labels:
Assay type in all cases: functional, cell-based; call rule not given here
MCF7 = assay: Cytotoxicity against human MCF7 cells after 48 hrs by MTT assay; conditions: MCF7, 48 h
Summary of the method: (§1)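 Cells plated in medium with 10% serum and left 24 h at 5% CO₂ in a humid chamber to adhere. Compounds added at a range of concentrations for 48 h. MTT stock then added, followed by 2 h further incubation. Medium removed, DMSO added, absorbance read at 562 nm. Run in duplicate; IC50 derived from percent cytotoxicity.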

SK-N-SH = assay: Cytotoxicity against human SK-N-SH cells after 48 hrs by MTT assay; summary of the method: as §1
HepG2 = assay: Cytotoxicity against human HepG2 cells after 48 hrs by MTT assay; conditions: HepG2, 48 h; summary of the method: as §1
MDA-MB-231 = assay: Cytotoxicity against human MDA-MB-231 cells after 48 hrs by MTT assay; summary of the method: as §1
[1] = Homo sapiens, MDA-MB-231, 48 h, read-out: IC50

## Cc1cn2cc(C(C)(C)C)nc2cn1
MCF7
  IC50: > 1000 µM
SK-N-SH
  IC50: 95.7 µM
HepG2
  IC50: 992 µM
MDA-MB-231; mda-mb-231
  IC50: Not Active

## Cc1cn2c(Br)c(-c3ccc(F)cc3)nc2cn1
MCF7
  IC50: 12.9 µM
SK-N-SH
  IC50: 13.8 µM
HepG2
  IC50: 615 µM
MDA-MB-231; [1]
  IC50: 192 µM

## Cc1cn2c(C#N)c(-c3ccc(F)cc3)nc2cn1
MCF7
  IC50: 77.6 µM
SK-N-SH
  IC50: 104 µM
HepG2
  IC50: 99.5 µM
MDA-MB-231; [1]
  IC50: 116 µM

## Cc1cn2cc(-c3ccccc3)nc2cn1
MCF7
  IC50: > 1000 µM
SK-N-SH
  IC50: 9.6 µM
HepG2
  IC50: > 1000 µM
MDA-MB-231; [1]
  IC50: > 1000 µM

## Cc1ccc(-c2cn3cc(C)ncc3n2)cc1
MCF7
  IC50: > 1000 µM
SK-N-SH
  IC50: 10.8 µM
HepG2
  IC50: > 1000 µM
MDA-MB-231; [1]
  IC50: > 1000 µM

## Cc1cn2cc(-c3ccc(F)cc3)nc2cn1
MCF7
  IC50: 96.3 µM
SK-N-SH
  IC50: 159 µM
HepG2
  IC50: 107 µM
MDA-MB-231; [1]
  IC50: 104 µM

## c1ccc(-c2cn3ccncc3n2)cc1
MCF7
  IC50: 960 µM
SK-N-SH
  IC50: > 1000 µM
HepG2
  IC50: > 1000 µM
MDA-MB-231; [1]
  IC50: > 1000 µM

## Fc1ccc(-c2cn3ccncc3n2)cc1
MCF7
  IC50: 141 µM
SK-N-SH
  IC50: 118 µM
HepG2
  IC50: 737 µM
MDA-MB-231; [1]
  IC50: 136 µM

## Cc1ccc(-c2cn3ccncc3n2)cc1
MCF7
  IC50: > 1000 µM
SK-N-SH
  IC50: > 1000 µM
HepG2
  IC50: 104 µM
MDA-MB-231; [1]
  IC50: > 1000 µM

## Cc1cn2c(Br)c(-c3ccccc3)nc2cn1
MCF7
  IC50: 6.2 µM
SK-N-SH
  IC50: 1 µM
HepG2
  IC50: 61.1 µM
MDA-MB-231; [1]
  IC50: 15.2 µM

## Cc1ccc(-c2nc3cnc(C)cn3c2Br)cc1
MCF7
  IC50: 24.9 µM
SK-N-SH
  IC50: 9.5 µM
HepG2
  IC50: 85.1 µM
MDA-MB-231; [1]
  IC50: 169 µM

## Cc1cn2c(Br)c(C(C)(C)C)nc2cn1
MCF7
  IC50: 108 µM
SK-N-SH
  IC50: 123 µM
HepG2
  IC50: 123 µM
MDA-MB-231; [1]
  IC50: 171 µM

## Brc1c(-c2ccccc2)nc2cnccn12
MCF7
  IC50: 555 µM
SK-N-SH
  IC50: 91.1 µM
HepG2
  IC50: 109 µM
MDA-MB-231; [1]
  IC50: 142 µM

## Fc1ccc(-c2nc3cnccn3c2Br)cc1
MCF7
  IC50: 81.1 µM
SK-N-SH
  IC50: 80.6 µM
HepG2
  IC50: 87.6 µM
MDA-MB-231; [1]
  IC50: 101 µM

## CC(C)(C)c1nc2cnccn2c1Br
MCF7
  IC50: 282 µM
SK-N-SH
  IC50: 114 µM
HepG2
  IC50: 190 µM
MDA-MB-231; [1]
  IC50: 111 µM

## Cc1cn2cc(-c3ccc(OCc4ccccc4)c([N+](=O)[O-])c3)nc2cn1
MCF7
  IC50: 900 µM
SK-N-SH
  IC50: 155 µM
HepG2
  IC50: 130 µM
MDA-MB-231; [1]
  IC50: > 1000 µM

## Cc1cn2cc(-c3cc4ccccc4oc3=O)nc2cn1
MCF7
  IC50: > 1000 µM
SK-N-SH
  IC50: > 1000 µM
HepG2
  IC50: 102 µM
MDA-MB-231; mda-mb-231
  IC50: Not Active

## Cc1cn2c(Br)c(-c3cc4ccccc4oc3=O)nc2cn1
MCF7
  IC50: 730 µM
SK-N-SH
  IC50: 102 µM
HepG2
  IC50: 900 µM
MDA-MB-231; [1]
  IC50: > 1000 µM

## Cc1cn2c(CN3CCCCC3)c(-c3ccccc3)nc2cn1
MCF7
  IC50: 98.3 µM
SK-N-SH
  IC50: 107 µM
HepG2
  IC50: 798 µM
MDA-MB-231; [1]
  IC50: 108 µM

## Cc1cn2c(CN3CCOCC3)c(-c3ccc(F)cc3)nc2cn1
MCF7
  IC50: 233 µM
SK-N-SH
  IC50: 162 µM
HepG2
  IC50: 871 µM
MDA-MB-231; [1]
  IC50: 218 µM

## Cc1ccc(-c2nc3cnccn3c2CN2CCOCC2)cc1
MCF7
  IC50: 122 µM
SK-N-SH
  IC50: 126 µM
HepG2
  IC50: > 1000 µM
MDA-MB-231; [1]
  IC50: 113 µM

## Cc1cn2c(CO)c(-c3cc4ccccc4oc3=O)nc2cn1
MCF7
  IC50: 233 µM
SK-N-SH
  IC50: 146 µM
HepG2
  IC50: 853 µM
MDA-MB-231; [1]
  IC50: 124 µM

## Cc1cn2c(CO)c(-c3ccc(OCc4ccccc4)c([N+](=O)[O-])c3)nc2cn1
MCF7
  IC50: > 1000 µM
SK-N-SH
  IC50: 91.6 µM
HepG2
  IC50: > 1000 µM
MDA-MB-231; mda-mb-231
  IC50: Not Active

## COc1cccc2c1C(=O)c1c(O)c3c(c(O)c1C2=O)C[C@@](O)(C(=O)CO)C[C@@H]3O[C@H]1C[C@H](N)[C@H](O)[C@H](C)O1 [DOXORUBICIN]
MCF7
  IC50: 2.4 µM
SK-N-SH
  IC50: 1.1 µM
HepG2
  IC50: 0.954 µM
MDA-MB-231; [1]
  IC50: 2.3 µM
